Screening data deposited in PubChem BioAssay by several laboratories.
Only some compounds are listed: those with a hit (about 2.9% of all), similar ones and a draw of the others.
ROCK2 inh: ROCK2 (human) kinase inhibition | purified ROCK2, Kinase-Glo ATP depletion luminescence | inhibition, % at 6 µM | 60,000 tested, 0.35% active | AID 604;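 active = inhibition above the screen-wide mean inhibition plus 3 SD, cut at about 18% in these data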;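 note: plate controls were DMSO wells for no effect and Y-27632 control wells after no-enzyme background subtraction for full effect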
JNK3 blocker: blocks human JNK3 kinase activity; inhibition, % at 8 µM; 60,000 tested, 0.61% active; P53779; purified JNK3 kinase activity, HTS; in the data active = inhibition above about 17%;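 note: 0% = DMSO and 100% = reference inhibitor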
Htt clearance: compounds clearing mutant huntingtin protein | HeLa Exon1htt(103Q)mCFP, aggregate imaging; zero = plate's median compound well | inhibition, % at 1.5 µM | 47,000 tested, 0.42% active | AID 853;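 active = inhibition of aggregate fluorescence above about 70%, also judged a hit by eye on the cell image, limit read from the data, passing the limit was not always enough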;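 note: cells exposed to compound for three days before fixation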
SF-1 act: SF-1 (human) activation | CHO-K1 Gal4-SF-1 LBD luciferase reporter; % increase over DMSO SF-1-specific signal | 65,000 tested, 1.9% active | AID 522 | activation, % at 10 µM | Q13285;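 active = activation above the mean activation of all tested compounds plus 3 SD, cut at about 50% in these data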
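Assay system: CHO-K1 cells co-transfected with Gal4 DBD–human SF-1 LBD, 5xGal4 luciferase reporter / Input: 4,000 cells per well / Incubation: 20 h compound exposure at 37 °C after 1 h cell settling / Detection: SteadyLite luciferase luminescence / Control set: DMSO negative control and −SF1 background wells / Replication: one test per compound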
RORa activator: activates the human nuclear receptor RORA. CHO-K1 Gal4-RORA LBD luciferase reporter, luminescence; percent increase over mock-subtracted basal signal. activation, % at 10 µM. 65,000 tested, 1.5% active. AID 560;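 active = activation above the mean of all tested compounds plus 3 SD, cut at about 49% in these data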;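 note: 0% = DMSO-treated RORA cells and 100% = added signal equal to DMSO minus mock-transfected cells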
PKA kinase inh: inhibitors of human protein kinase A; P17612; PKA Kemptide phosphorylation, Kinase-Glo ATP luminescence; inhibition, % at 6 µM; 65,000 tested, 0.1% active; AID 524;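 active = inhibition above the screen-wide mean inhibition plus 3 SD, cut at about 21% in these data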
* hit, by the source's call; · = not tested or not shown.

SMILES | ROCK2 inh | JNK3 blocker | Htt clearance | SF-1 act | RORa activator | PKA kinase inh
N#CC1=C(N)Oc2cc(O)ccc2C1c1ccncc1 (stereo unspecified) | 20.9* | 5.8 | · | 2.0 | -12.2 | 9.5
Cn1c(-c2ccc(F)cc2)cnc1SCC(=O)Nc1ccccc1N1CCOCC1 | 1.1 | -3.4 | -14.2 | 69.6* | 39.3 | 5.7
CCOC(=O)CSC1=C(C#N)C(c2ccc(C)s2)CC(=O)N1 (stereo unspecified) | 3.1 | 2.9 | -3.5 | 25.6 | 54.2* | -0.4
CC(=O)Nc1ccc(NC(=O)c2ccco2)cc1 | 2.8 | 3.2 | -4.4 | 26.8 | 30.8 | 4.8
O=C(OCC(=O)N1CCCCCC1)c1cccs1 | -2.5 | -7.1 | 5.0 | 54.8* | 13.7 | -2.9
N#Cc1c(N)nc(N2CCCC2)c(C#N)c1-c1ccc(Cl)cc1 | 4.3 | 1.1 | · | -5.5 | 15.0 | 7.3
CCc1ccccc1Nc1nc(N)nc(COC(=O)c2cccn2C)n1 | 1.5 | 3.0 | 36.4 | 30.7 | 28.4 | 3.2
CCOCCCNc1ccc(-c2ccccc2)nn1 | -1.1 | -3.8 | 9.4 | 58.2* | 47.2 | -3.0
O=C(c1ccccc1)c1ccc(N2CCNCC2)cc1 | -1.4 | -2.2 | -44.2 | 35.1 | 32.3 | 2.5
CCN(CC)c1ccc(-n2cc3c(=O)n(C)c(=O)n(C)c3c2)cc1 | 5.1 | -10.6 | · | 55.5* | 6.3 | 7.3
c1cn2cc(CSC3CCCCC3)nc2s1 | 0.7 | 6.0 | -8.3 | 59.6* | 29.9 | 8.8
O=C(c1cc(-c2ccccc2)on1)N1CCCC1 | 7.8 | 3.5 | · | 56.7* | 24.6 | 7.2
Cn1nnc2cc(C(=O)N3CCN(c4ccccc4)CC3)ccc21 | 8.9 | -9.4 | 79.6* | 15.5 | -4.7 | 7.2
c1ccc(Cn2c(CNc3nc4ccccc4n3CCN3CCOCC3)nc3ccccc32)cc1 | 6.4 | 1.8 | -4.1 | -3.7 | -18.0 | 4.6
CC(C)c1ccc2oc(-c3cc(N)ccc3O)nc2c1 | -0.2 | 0.5 | 18.4 | -59.8 | -41.1 | 0.9
Nc1c(C(=O)c2ccccc2)oc2ccc(Br)cc12 | 2.6 | 11.3 | · | 140.1* | 52.6* | 5.3
CC(C)CCn1cnc2c(NCc3ccccc3)ncnc21 | · | · | 7.2 | · | · | ·
COc1ccc2c(c1)[nH]c1c(=O)n(CC3CCCO3)cnc12 (stereo unspecified) | 7.2 | 9.9 | · | 50.8* | 16.8 | 5.7
CCOc1ccccc1NC(=O)COc1cccc(-n2cnnn2)c1 | 1.6 | 23.0* | 53.0 | -14.7 | -7.5 | 3.6
CCn1c(SCC(=O)Nc2ccc(C(C)=O)cc2)nc2ccccc21 | 6.5 | -2.2 | -0.7 | 64.8* | 61.8* | 11.4
Cc1ccc(C2/C(=C(\O)c3cnn(-c4ccccc4)c3C)C(=O)C(=O)N2CCN(C)C)o1 (stereo unspecified) | 10.5 | 3.2 | · | 52.7* | 8.6 | 4.4
COc1cccc(C2=CC(c3ccccc3)n3nnnc3N2)c1 (stereo unspecified) | 3.7 | -0.7 | 24.8 | 25.5 | 78.7* | -1.1
O=C(Nc1ccc2c(c1)OCCO2)NC12CC3CC(CC(C3)C1)C2 | 5.2 | -0.1 | -6.8 | 74.8* | 77.1* | 6.0
COc1ccc(Cl)cc1NC(=S)N1CCN(C(=O)c2ccco2)CC1 | · | · | 15.4 | · | · | ·
N#Cc1c(-c2cccnc2)c2c([nH]c1=S)CCCC2 | 1.1 | -0.6 | -151.7 | -0.8 | 5.8 | 6.3
SMILES | ROCK2 inh | JNK3 blocker | Htt clearance | SF-1 act | RORa activator | PKA kinase inh
Cc1ccccc1Nc1nn2c(=O)c3ccccc3nc2s1 | 0.3 | 25.7* | 23.4 | 72.9* | 42.8 | 7.1
COC(=O)c1c(-c2cccnc2)csc1NC(=O)c1cc(C)on1 | 5.0 | 6.1 | · | 79.7* | 56.8* | 6.7
Cc1nc2cc(NC(=O)N3c4ccccc4CC3C)ccc2o1 (stereo unspecified) | -3.4 | 10.8 | -52.8 | 79.4* | 40.9 | -0.3
COc1cccc(C2=N/C(=C\N(C)C)C(=O)O2)c1 | -0.1 | 0.7 | 12.1 | 26.2 | 71.0* | 4.7
C=C(C)Cn1c(NCCC)nc2c1c(=O)n(C)c(=O)n2C | -1.0 | -6.4 | · | -22.7 | 5.9 | -4.0
CCOC(=O)CC(=O)CSc1ncnc2c1oc1ccccc12 | 5.5 | 42.0* | -44.8 | -3.8 | -17.5 | 4.3
Cc1oc2ccc(OCC(N)=O)cc2c1C(=O)OC(C)C | -0.7 | 31.6* | · | 1.0 | -25.9 | -2.6
CCC(C)c1ccc(NC(=O)c2cccnc2)cc1 (stereo unspecified) | 2.2 | -0.2 | -71.4 | 112.3* | 93.3* | 9.2
Cn1c(NCc2ccccc2O)nc2ccccc21 | 4.2 | -2.5 | · | 48.6 | 27.0 | 5.7
O=C(Cc1cn2ccsc2n1)OCc1ccccc1 | -1.0 | -3.4 | 30.2 | 10.6 | 5.7 | -8.2
COC(=O)CNc1c(-c2ccccn2)nc2ccc(Br)cn12 | · | · | 37.7 | 69.3* | 59.8* | -4.0
CCOc1ccc(C(=O)Nc2cccc(C)n2)cc1 | -7.4 | 7.2 | · | -30.6 | -27.3 | 0.0
C/C(=N\O)c1ccc2c3c([nH]c2c1)CCCC3 | 7.1 | -4.5 | -22.8 | 64.1* | 54.1* | 9.8
CCOC(=O)COc1ccc(S(=O)(=O)N2CCc3ccccc3C2)cc1 | 6.6 | -1.3 | 11.7 | -0.8 | -5.6 | 7.7
Cc1ccc2c(=O)c(CN(C)C3CCN(C)CC3)c(C)[nH]c2c1C | -5.6 | -0.4 | · | -0.5 | -17.9 | 5.4
COc1cccc(C(=O)/C=C/Nc2cc(C)ccc2O)c1 | 0.5 | 5.6 | 12.5 | 56.0* | 21.9 | -1.4
COc1cc(OC)cc(-c2nc3cc(C)ccc3o2)c1 | -5.0 | 5.0 | 26.1 | 72.4* | 57.0* | 2.8
CCOc1ccc(C2CC(c3cccc(OC)c3)Nc3ncnn32)cc1 (stereo unspecified) | 2.9 | 5.4 | · | 10.8 | -13.7 | 5.8
Clc1ccc(SCc2cn3ccsc3n2)cc1 | 8.7 | -4.5 | · | 57.7* | 30.3 | 5.7
COc1ccc(CNC(=O)c2cnn3c(C(F)F)cc(C)nc23)cc1OC | 3.0 | 24.3* | · | -5.0 | 3.9 | 1.4
O=C(NCCC1=CCCCC1)c1cnc2n(c1=O)CCS2 | 8.3 | -2.5 | -45.3 | 51.3* | 33.5 | 7.4
CC1CCCCN1C(=O)c1cc(-c2ccc(Cl)c(Cl)c2)on1 (stereo unspecified) | -0.5 | -4.0 | · | 46.5 | 62.5* | -6.7
COc1ccc(OC)c(N=CC2=C(O)CC(C)(C)CC2=O)c1 | -1.9 | -12.6 | · | 13.8 | 10.2 | 4.0
O=C(Nc1cccc(C(F)(F)F)c1)c1cnc2n(c1=O)CCS2 | -5.1 | -1.7 | · | 22.9 | 24.1 | -1.4
COC(=O)c1ccc(-n2nnnc2SCC(=O)Nc2cc(OC)ccc2OC)cc1 | 5.7 | 4.8 | -27.5 | -2.0 | -16.4 | 9.9
Cc1ccc(C)c(S(=O)(=O)N2CCN(CC(=O)NC(=O)NCc3ccccc3)CC2)c1 | 1.8 | -1.5 | · | -12.4 | 2.8 | 6.8
COC(=O)c1cc(C(=O)Nc2cc(C)ccn2)cc([N+](=O)[O-])c1 | · | · | -51.0 | · | · | ·
O=C(Nc1cccc(C(F)(F)F)c1)C1CCCN1S(=O)(=O)c1cccc2cccnc12 (stereo unspecified) | 4.5 | 0.7 | -20.8 | 11.0 | -30.8 | 4.9
O=C(Nc1ccc2c(c1)Cc1ccccc1-2)c1ccc(Br)o1 | · | · | -41.2 | · | · | ·
